A short description of series [1]: Selectivity ratio of Ki for N-terminal GST-tagged full length human recombinant PDE8A1 expressed in baculovirus-infected Sf9 cells to Ki for human PDE10A2 transfected in human AD293 cells cytosolic fraction.
Series [2] in a line: Selectivity ratio of Ki for N-terminal GST-tagged human recombinant PDE11A4 (1 to 943 residues) expressed in baculovirus-infected Sf9 cells to Ki for human PDE10A2 transfected in human AD293 cells cytosolic fraction.
Series [3] in a line: Selectivity ratio of Ki for Rhesus monkey PDE2A3 transfected in AD293 cells cytosolic fraction to Ki for human PDE10A2 transfected in human AD293 cells cytosolic fraction. The class given is cell-based.
The nature of series [4]: Selectivity ratio of Ki for N-terminal GST-tagged human recombinant PDE4A1A (1 to 647 residues) expressed in baculovirus-infected Sf9 cells to Ki for human PDE10A2 transfected in human AD293 cells cytosolic fraction.
Series [5] can be described thus: Unbound plasma clearance in rat. Format: ADME. The following applies: in vivo. The gist of the method:
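Rat unbound clearance (CLu) was calculated by dividing the measured rat plasma clearance by the rat plasma free fraction.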

A short description of series [6]: Selectivity ratio of Ki for N-terminal GST-tagged human recombinant PDE5A1 (1 to 875 residues) expressed in baculovirus-infected Sf9 cells to Ki for human PDE10A2 transfected in human AD293 cells cytosolic fraction.
Series [7] can be described thus: Selectivity ratio of Ki for N-terminal GST-tagged full length human recombinant PDE9A2 expressed in baculovirus-infected Sf9 cells to Ki for human PDE10A2 transfected in human AD293 cells cytosolic fraction.
A short description of series [8]: Selectivity ratio of Ki for N-terminal His-GST-tagged human recombinant PDE3A(669 to 1141 residues) expressed in baculovirus-infected Sf9 cells to Ki for human PDE10A2 transfected in human AD293 cells cytosolic fraction.
Series [9] is described as follows: Selectivity ratio of Ki for N-terminal GST-tagged and C-terminal His-tagged human recombinant PDE7A (122 to 456 residues) expressed in baculovirus-infected Sf9 cells to Ki for human PDE10A2 transfected in human AD293 cells cytosolic fraction.
Series [10] concerns the target cAMP and cAMP-inhibited cGMP 3',5'-cyclic phosphodiesterase 10A (Homo sapiens, UniProt Q9Y233). As to the kind of experiment: Inhibition of human PDE10A2 transfected in human AD293 cells cytosolic fraction using cAMP as substrate by fluorescence polarization assay. Format: subcellular, Cytosol. For orientation: Polarisation of emitted light reports the rotation of a fluorescent probe.

Series [11] can be described thus: Selectivity ratio of Ki for N-terminal GST-tagged human recombinant PDE1A expressed in baculovirus-infected Sf9 cells to Ki for human PDE10A2 transfected in human AD293 cells cytosolic fraction.
Series [12] deals with ATP-dependent translocase ABCB1 (Rattus norvegicus, UniProt P43245). In words: (§1) Substrate activity at rat P-gp assessed as efflux ratio. The class given is ADME.
A short description of series [13]: Aqueous solubility of the compound at pH 7. The following applies: buffer. Format: physicochemical.
Series [14] deals with P-gp (ABCB1) (Rattus norvegicus, UniProt P43245). The series is described as §1. The class given is ADME.
For series [15], the target named is Voltage-gated inwardly rectifying potassium channel KCNH2 (Homo sapiens, UniProt Q12809). As to the kind of experiment: Displacement of MK499 from hERG. The class given is toxicity.
Series [16] deals with Rattus norvegicus. In words: Cognitive-enhancing activity in rat assessed as improvement in novel object recognition at 0.56 mg/kg, po measured after 1 hr by novel object recognition test. The class given is functional, organism-based. The gist of the method: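 Novel object recognition in rats: oral dosing, then discrimination of a novel object from one seen 48 h earlier. Doses 0.08–0.25 mg/kg; donepezil 0.56 mg/kg as positive control. Groups compared with vehicle (p < 0.05). Plasma for exposure taken 1 h post dose, n = 4/group.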

Molecules are shown by their SMILES. pIC50, pKi: −log10 of the molar value. Values after ≈ are worked out from the molar mass of the structure shown. Active and inactive are the calls of the source. No cut-off for these calls is given here. Where only a bound is given, the exact number is not on record here.

Sequence of P-gp (ABCB1) (P43245 whole entry): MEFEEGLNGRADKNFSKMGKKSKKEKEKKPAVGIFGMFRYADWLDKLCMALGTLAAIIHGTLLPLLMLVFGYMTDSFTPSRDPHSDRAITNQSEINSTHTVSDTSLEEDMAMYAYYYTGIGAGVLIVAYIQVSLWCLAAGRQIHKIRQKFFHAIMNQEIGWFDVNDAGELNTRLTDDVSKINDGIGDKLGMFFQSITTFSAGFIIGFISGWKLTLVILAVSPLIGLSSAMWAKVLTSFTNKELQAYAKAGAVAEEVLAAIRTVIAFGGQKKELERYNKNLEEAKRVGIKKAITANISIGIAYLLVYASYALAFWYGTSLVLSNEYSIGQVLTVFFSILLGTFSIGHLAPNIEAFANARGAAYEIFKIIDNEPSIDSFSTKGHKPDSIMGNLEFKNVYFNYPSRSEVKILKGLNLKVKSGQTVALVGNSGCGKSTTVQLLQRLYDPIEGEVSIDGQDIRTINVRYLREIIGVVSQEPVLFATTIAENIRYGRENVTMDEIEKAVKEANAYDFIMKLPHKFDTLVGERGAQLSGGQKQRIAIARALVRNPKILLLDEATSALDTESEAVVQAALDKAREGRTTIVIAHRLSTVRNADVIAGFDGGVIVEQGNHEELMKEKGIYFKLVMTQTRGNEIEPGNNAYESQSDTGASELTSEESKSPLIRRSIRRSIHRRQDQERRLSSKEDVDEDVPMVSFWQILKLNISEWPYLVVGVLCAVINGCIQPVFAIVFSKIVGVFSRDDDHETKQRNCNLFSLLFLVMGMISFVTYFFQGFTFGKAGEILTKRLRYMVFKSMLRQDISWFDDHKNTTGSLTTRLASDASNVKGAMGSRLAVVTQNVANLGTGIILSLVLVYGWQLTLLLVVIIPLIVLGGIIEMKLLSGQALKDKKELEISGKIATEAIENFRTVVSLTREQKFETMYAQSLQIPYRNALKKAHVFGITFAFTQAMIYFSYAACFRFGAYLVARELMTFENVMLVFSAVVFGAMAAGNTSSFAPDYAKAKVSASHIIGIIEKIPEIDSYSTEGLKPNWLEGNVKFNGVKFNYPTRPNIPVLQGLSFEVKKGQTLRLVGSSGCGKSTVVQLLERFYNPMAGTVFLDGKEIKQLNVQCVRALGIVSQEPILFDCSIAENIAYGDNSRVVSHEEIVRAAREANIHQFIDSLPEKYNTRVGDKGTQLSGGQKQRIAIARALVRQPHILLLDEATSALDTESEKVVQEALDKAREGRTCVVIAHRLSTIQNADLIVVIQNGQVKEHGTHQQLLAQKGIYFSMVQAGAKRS
Sequence of cAMP and cAMP-inhibited cGMP 3',5'-cyclic phosphodiesterase 10A (Q9Y233 whole entry): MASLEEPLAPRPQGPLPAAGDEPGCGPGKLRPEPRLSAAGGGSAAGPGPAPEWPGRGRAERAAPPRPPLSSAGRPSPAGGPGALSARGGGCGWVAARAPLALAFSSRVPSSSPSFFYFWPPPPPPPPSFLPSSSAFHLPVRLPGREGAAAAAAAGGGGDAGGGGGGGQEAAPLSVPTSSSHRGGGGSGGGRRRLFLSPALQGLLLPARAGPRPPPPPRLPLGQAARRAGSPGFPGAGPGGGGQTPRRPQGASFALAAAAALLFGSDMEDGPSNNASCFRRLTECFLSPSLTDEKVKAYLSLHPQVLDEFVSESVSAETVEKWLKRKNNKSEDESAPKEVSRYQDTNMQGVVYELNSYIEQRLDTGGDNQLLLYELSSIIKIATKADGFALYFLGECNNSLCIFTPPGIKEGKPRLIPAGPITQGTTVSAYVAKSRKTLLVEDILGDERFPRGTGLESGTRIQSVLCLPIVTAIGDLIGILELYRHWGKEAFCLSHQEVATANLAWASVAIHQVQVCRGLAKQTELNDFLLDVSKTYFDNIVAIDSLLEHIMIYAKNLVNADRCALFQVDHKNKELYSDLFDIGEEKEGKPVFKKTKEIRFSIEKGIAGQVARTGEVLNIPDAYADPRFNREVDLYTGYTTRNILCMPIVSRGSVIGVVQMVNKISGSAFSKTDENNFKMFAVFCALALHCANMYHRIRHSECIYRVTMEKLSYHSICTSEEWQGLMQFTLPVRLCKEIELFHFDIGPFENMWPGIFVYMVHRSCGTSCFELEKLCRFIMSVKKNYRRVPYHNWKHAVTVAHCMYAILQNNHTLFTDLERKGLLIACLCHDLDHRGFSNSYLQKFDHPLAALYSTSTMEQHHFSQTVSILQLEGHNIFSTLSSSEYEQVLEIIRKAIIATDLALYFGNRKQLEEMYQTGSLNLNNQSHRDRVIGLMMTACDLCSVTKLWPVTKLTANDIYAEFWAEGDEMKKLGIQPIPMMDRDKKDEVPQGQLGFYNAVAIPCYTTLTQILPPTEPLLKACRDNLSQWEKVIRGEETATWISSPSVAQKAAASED
Sequence of ATP-dependent translocase ABCB1 (P43245 whole entry): as the sequence (P43245 whole entry) above
Sequence of Voltage-gated inwardly rectifying potassium channel KCNH2 (Q12809 whole entry): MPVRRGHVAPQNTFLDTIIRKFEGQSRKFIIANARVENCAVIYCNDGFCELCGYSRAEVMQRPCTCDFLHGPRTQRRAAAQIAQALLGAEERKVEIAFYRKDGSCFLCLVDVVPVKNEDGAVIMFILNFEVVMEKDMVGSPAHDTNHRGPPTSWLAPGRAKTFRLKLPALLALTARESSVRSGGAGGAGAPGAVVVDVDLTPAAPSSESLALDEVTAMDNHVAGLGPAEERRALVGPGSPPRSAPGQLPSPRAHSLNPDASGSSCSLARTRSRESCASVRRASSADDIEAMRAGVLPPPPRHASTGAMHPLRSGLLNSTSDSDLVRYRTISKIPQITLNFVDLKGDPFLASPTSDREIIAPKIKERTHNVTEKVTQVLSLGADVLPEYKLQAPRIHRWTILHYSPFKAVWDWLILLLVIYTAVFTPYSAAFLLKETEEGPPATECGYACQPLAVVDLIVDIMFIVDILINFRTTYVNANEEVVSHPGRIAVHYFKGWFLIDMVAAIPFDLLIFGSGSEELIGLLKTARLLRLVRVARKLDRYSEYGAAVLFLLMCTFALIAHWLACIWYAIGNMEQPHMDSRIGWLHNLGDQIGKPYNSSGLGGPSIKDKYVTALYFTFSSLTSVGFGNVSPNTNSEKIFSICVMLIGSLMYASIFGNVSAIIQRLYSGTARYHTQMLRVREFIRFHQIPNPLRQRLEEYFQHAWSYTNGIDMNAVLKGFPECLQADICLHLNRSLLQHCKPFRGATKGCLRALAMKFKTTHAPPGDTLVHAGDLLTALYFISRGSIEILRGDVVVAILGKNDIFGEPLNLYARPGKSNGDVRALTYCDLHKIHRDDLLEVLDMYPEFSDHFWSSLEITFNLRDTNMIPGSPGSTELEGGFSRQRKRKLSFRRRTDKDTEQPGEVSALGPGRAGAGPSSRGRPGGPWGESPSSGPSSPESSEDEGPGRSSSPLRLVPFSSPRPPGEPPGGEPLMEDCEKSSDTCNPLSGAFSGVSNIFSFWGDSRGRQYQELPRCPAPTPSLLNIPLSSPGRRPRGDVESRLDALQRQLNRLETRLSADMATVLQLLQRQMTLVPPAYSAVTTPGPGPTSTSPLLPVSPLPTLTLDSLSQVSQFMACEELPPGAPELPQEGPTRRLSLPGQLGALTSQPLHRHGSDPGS

For `Cc1nc(NCc2nnc(C)s2)cc(OC[C@H]2C[C@@H]2c2ccccn2)n1`, the Ratio Ki in series [1], in series [2], in [3], in series [4], in series [6] and in [7] was more than 45000 throughout. For the same compound, the Ratio Ki in series [8], in series [9] and in series [11] was more than 45000 each time. The compound also yielded a CL free in series [5] of 185 mL/min/kg. The pKi in series [10] was 9.48.

For `COc1ccc([C@H]2C[C@@H]2COc2cc(NCc3cnn(C)c3)nc(C)n2)nc1`, the Ratio Ki in [1], in series [2], in [3], in series [4], in [6] and in [7] was more than 490000 throughout. Besides, the Ratio Ki in [8], in series [9] and in [11] was more than 490000 in each case. The same compound yielded a CL free in [5] of 7080 mL/min/kg. This compound also gave a pKi in series [10] of 10.27.

Consider `Cn1cc(CNc2cc(OC[C@H]3C[C@@H]3c3ccccn3)nc3cnccc23)cn1`, for which the Ratio Ki in [1], in series [2], in series [3], in series [4], in series [6] and in series [7] was more than 7000 throughout. Also, the Ratio Ki in [8], in [9] and in series [11] was more than 7000 in each case. In series [12], the Ratio stood at 6.3. Besides, the pKi in series [10] is 9.89. This compound yielded a solubility in [13] of 149 µM (≈ 57.6 µg/mL).

For the compound `Cc1c(NCc2cnn(C)c2)cc(OC[C@H]2C[C@@H]2c2ccccn2)nc1Cl`, the Ratio Ki in series [1], in [2], in [3], in series [4], in series [6] and in [7] was more than 30000 throughout. The Ratio Ki in [8], in series [9] and in series [11] was more than 30000 throughout. Also, the efflux ratio in [14] was 0.6. In series [10], this compound showed a pKi of 10.33. This compound gave a solubility in [13] of 86 µM (≈ 33 µg/mL).

Consider `Cn1cc(CNc2cc(OC[C@H]3C[C@@H]3c3ccccn3)nc3ccccc23)cn1`, for which the Ratio Ki in [1], in series [2], in [3], in series [4], in [6] and in [7] was more than 5000 throughout. Besides, the Ratio Ki in series [8], in [9] and in series [11] was more than 5000 each time. In addition, the efflux ratio in series [14] was found to be 0.5. Also, the pKi in [10] is 9.31. Also, in [13], the solubility is 19 µM (≈ 7.32 µg/mL).

For the compound `Cc1nc(NCc2cnn(C)c2)cc(OC[C@H]2C[C@@H]2c2ccccn2)n1`, the Ratio Ki in series [1], in series [2], in [3], in series [4], in [6] and in series [7] was more than 67000 in each case. The Ratio Ki in series [8], in [9] and in [11] was more than 67000 throughout. Moreover, the pKi in series [10] was 9.22.

As to `Cc1c(Cl)cc(OC[C@H]2C[C@@H]2c2ccccn2)nc1NCc1cnn(C)c1`, the pKi in series [10] is 8.49.

In the case of `Cn1cc(CNc2cc(OC[C@H]3C[C@@H]3c3ccccn3)nc3ncccc23)cn1`, the pKi in [10] is 8.07.

As to `Cc1ccc([C@H]2C[C@@H]2COc2cc(NCc3cnn(C)c3)nc(C)n2)nc1`, the Ratio Ki in series [1], in series [2], in series [3], in [4], in series [6] and in [7] was more than 425000 throughout. Besides, the Ratio Ki in series [8], in series [9] and in series [11] was more than 425000 in each case. The compound further registered a CL free in series [5] of 4740 mL/min/kg. The same compound showed a pKi in series [10] of 10.21.

`Cn1cc(CNc2cc(OC[C@H]3C[C@@H]3c3ccccn3)nc3ccncc23)cn1`: the Ratio Ki in series [1], in series [2], in series [3], in series [4], in [6] and in [7] was more than 20000 throughout. Besides, the Ratio Ki in [8], in series [9] and in series [11] was more than 20000 each time. The Ratio in series [12] is on record as 24. Further, in series [10], the pKi was 9.92. In [13], this compound registered a solubility of 22 µM (≈ 8.5 µg/mL).

Turning to `Cc1c(Cl)nc(OC[C@H]2C[C@@H]2c2ccccn2)nc1NCc1cnn(C)c1`, the Ratio Ki in series [1], in series [2], in [3], in series [4], in series [6] and in series [7] was more than 2500 throughout. Also, the Ratio Ki in series [8], in series [9] and in [11] was more than 2500 in each case. In [5], the CL free was 2900 mL/min/kg. Further, in [14], the efflux ratio turned out to be 2.

Regarding `Cn1cc(CNc2cc(OC[C@H]3C[C@@H]3c3ccccn3)nc3cccnc23)cn1`, the Ratio Ki in series [1], in [2], in [3], in [4], in [6] and in [7] was more than 2000 throughout. The Ratio Ki in [8], in series [9] and in [11] was more than 2000 each time. The efflux ratio in series [14] is 0.7. Moreover, in series [10], the pKi is 9.06. This compound yielded a solubility in [13] of 81 µM (≈ 31.3 µg/mL).

As to `Cc1nnc(CNc2cc(OC[C@H]3C[C@@H]3c3ccccn3)nc3cccnc23)s1`, the Ratio Ki in [1], in series [2], in [3], in series [4], in series [6] and in series [7] was more than 3600 each time. For the same compound, the Ratio Ki in series [8], in series [9] and in series [11] was more than 3600 throughout. Moreover, the pIC50 in [15] was 4.60. This compound gave a negative-log Ki (pKi) in series [10] of 9.96.

In the case of `COc1cc2c(cc1OC)C(=O)C(CC1CCN(Cc3ccccc3)CC1)C2` (centres undefined), in [16], the outcome was Active.

In the case of `Cc1nc(C)c(CNc2nc(OCCCc3ccc4ccccc4n3)nc(Cl)c2C)s1`, the Ratio Ki in series [1], in [2], in series [3], in series [4], in series [6] and in series [7] was more than 5000 throughout. In addition, the Ratio Ki in series [8], in [9] and in series [11] was more than 5000 throughout. This compound also showed a CL free in series [5] of 12000 mL/min/kg.

Turning to `Cn1cc(CNc2cc(OC[C@H]3C[C@@H]3c3ccccn3)nc3ccnn23)cn1`, the Ratio Ki in series [1], in series [2], in series [3], in series [4], in series [6] and in series [7] was more than 5800 in each case. Besides, the Ratio Ki in series [8], in [9] and in [11] was more than 5800 each time. In addition, the efflux ratio in series [14] amounted to 0.7.

Turning to `COc1ccc([C@H]2C[C@@H]2COc2cc(NCc3nnc(C)s3)nc(C)n2)nc1`, the Ratio Ki in [1], in [2], in [3], in [4], in series [6] and in [7] was more than 225000 in each case. Besides, the Ratio Ki in series [8], in [9] and in [11] was more than 225000 throughout. The compound also came in with a CL free in series [5] of 530 mL/min/kg. The compound further showed a pKi in [10] of 10.42.

As a reminder, the pKi is the negative decadic logarithm of the Ki, by convention in mol/L. By solubility is commonly meant how much of the substance goes into solution per volume. As usually defined, the efflux ratio is a quotient of directional permeabilities that is used to spot active efflux. The term pIC50 denotes the negative decadic logarithm of the IC50, by convention in mol/L.

For the origin of these results see ChEMBL document CHEMBL5316310, “Discovery of MK-8189, a Highly Potent and Selective PDE10A Inhibitor for the Treatment of Schizophrenia” (J Med Chem, 2023).
